Screening data (PubChem BioAssay)
HSV replic up: enhancers of HSV replication in host cells, fold increase, host cell viability. HSV replication augmentation in cells. maximum fold increase. actives 0.005% (n = 220,000). AID 1956, 2009; in the data active = maximum fold increase above about 1.5; inconclusive = no clear call, values can overlap the other calls; tested in PC3 cells
Dynein cargo inh: inhibitors of GR-EGFP nuclear translocation, primary screen, dynein cargo transport inhibitor project, imaging, high-content, 3617.4 mouse cells. test concentration mostly 20 µM; stimulated with dexamethasone, 1 µM; active compounds read low. z-score, hits read low. actives 0.47% (n = 220,000). AID 1381, 2008;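 active = plate z-score of nuclear minus cytoplasmic receptor signal below a set negative limit, without overly bright fluorescence or cell loss, cut at about -3.5 in these data, passing the limit was not always enough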;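 also: z-score of nuclear minus cytoplasmic ring GR-EGFP intensity difference per well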
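medium = tetracycline-free induction medium containing charcoal-stripped FBS | probe or stimulus = dexamethasone, 1.0 µM final | timing = 48 h induction, then 1 h compound, then 30 min agonist, 37 °C | detection = automated 10x imaging of fixed Hoechst-stained cells | read-out basis = nuclear versus cytoplasmic GR-EGFP signal, averaged per well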
TNF death inh: inhibitors of TNF-alpha triggered necroptosis, primary screen, cell-based, Jurkat FADD-/-, single concentration; Jurkat FADD-/- TNF necroptosis rescue, ATP luminescence, 24 h; 0 = TNF only, 100 = no-TNF cells; activation (protection from cell death), % at 10 µM; actives 0.068% (n = 220,000);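 active = activation, meaning protection from cell death, of at least 50% relative to plate controls; inactive = activation below 50%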;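 also: necroptosis triggered by 40 ng/mL TNF-alpha added together with compound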
L929 necroptosis: inhibitors of zVAD-triggered necroptosis, primary screen, L929 cells | L929 zVAD necroptosis rescue, ATP luminescence, 24 h; with zVAD 60 µM | viability rescue, % at 10 µM | actives 0.38% (n = 220,000) | AID 1377, 2008;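 active = activation, scaled between plate controls, above about 75%, limit read from the data; inactive = activation under that limit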
Autophagy mod: autophagy modulators in MEF cells, primary screen, imaging, high-content, MEF GFP-LC3 | calls only at 10 µM (by protocol) | MEF GFP-LC3 puncta imaging; test concentration mostly 10 µM | actives 0.98% (n = 190,000);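 active = percentage of spot-positive cells more than 3 SD above its plate mean, without a fluorescence outlier flag or 80% toxicity; inconclusive = no clear call, values can overlap the other calls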
Furin inhibitor: human furin inhibitors, primary screen, biochemical, fluorescence intensity. actives 0.061% (n = 220,000). AID 463115, 2010. purified furin, fluorogenic substrate cleavage. P09958. inhibition, % at 20 µM or 30 µM; in the data active = inhibition above about 25%
Target sequence (P09958 108-714 limits assumed): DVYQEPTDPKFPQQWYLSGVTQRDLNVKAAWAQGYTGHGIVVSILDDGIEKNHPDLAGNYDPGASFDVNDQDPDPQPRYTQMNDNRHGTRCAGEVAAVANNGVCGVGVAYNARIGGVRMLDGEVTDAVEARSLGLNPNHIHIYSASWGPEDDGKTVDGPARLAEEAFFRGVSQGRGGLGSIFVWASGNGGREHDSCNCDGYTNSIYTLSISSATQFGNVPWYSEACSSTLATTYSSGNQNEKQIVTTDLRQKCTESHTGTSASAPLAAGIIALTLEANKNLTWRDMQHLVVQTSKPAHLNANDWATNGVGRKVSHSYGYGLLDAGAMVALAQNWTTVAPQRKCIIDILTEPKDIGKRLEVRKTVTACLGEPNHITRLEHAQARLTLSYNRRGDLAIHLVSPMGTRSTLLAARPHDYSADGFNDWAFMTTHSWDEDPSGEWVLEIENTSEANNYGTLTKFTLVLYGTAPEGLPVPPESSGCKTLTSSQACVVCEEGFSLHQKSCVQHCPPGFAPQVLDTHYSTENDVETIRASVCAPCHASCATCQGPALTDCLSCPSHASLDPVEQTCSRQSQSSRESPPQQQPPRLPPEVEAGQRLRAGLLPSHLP
zVAD death conf: inhibitors of zVAD-triggered necroptosis in L929, confirmation, L929 cells, duplicate runs; AID 463117, 2010; L929 zVAD-induced necroptosis rescue, ATP luminescence, 24 h; actives 16% (n = 760); activation (protection from necroptosis), % at 10 µM; shares compounds with L929 necroptosis;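 active = mean protection from necroptosis of at least 50% over duplicate tests; inactive = mean protection below 50%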
Large screens that a line does not name were inactive (follow-up assays come after a bar, where shown). Hits are enriched below; roughly 1.8% of the tested compounds scored in any of these assays.

CCOc1ccc(C(=O)Nc2ccc(NC(=O)c3ccco3)c(Cl)c2)cc1Br	none
O=C1Nc2ccccc2N(O)N1c1ccc(Cl)cc1	none
COc1ccccc1C(=O)N=c1sc2c(C)ccc(OC)c2n1C	none (no result: Autophagy mod)
CCN(CC)CCNC(=O)c1ccc2c(=O)n(CCc3ccccc3)c(=O)[nH]c2c1	L929 necroptosis 89 | zVAD death conf inactive
COc1cc(-c2cc(-c3ccc(O)cc3)nc(N)c2C#N)ccc1O	none
O=C(CCl)N(c1ccccc1)C1CCCCC1	L929 necroptosis 78, Autophagy mod inconclusive | zVAD death conf 66
O=C(Nc1ccc(F)cc1)Nc1ccc(Cl)cn1	L929 necroptosis 76 | zVAD death conf inactive
O=C(CSc1nnnn1-c1ccc(O)cc1)Nc1ccc(N2CCOCC2)c(Cl)c1	L929 necroptosis 76 | zVAD death conf 75
CCC(C)N1CNc2c(c(=O)[nH]c(=S)n2-c2cccc(C)c2)C1 (stereo not given)	none
Cc1ccc(NC(=O)C(=O)Nc2ccc(C)cn2)nc1	none
O=C(COC(=O)c1ccc(O)cc1)Nc1ccc(OC(F)F)cc1	L929 necroptosis 77 | zVAD death conf inactive
CCCCOc1ccccc1NC(=O)c1ccco1	none
CC1CC(=O)NN1C(=O)c1ccccc1 (stereo not given)	none (no result: Autophagy mod)
O=C(NCc1ccccn1)C(=O)N/N=C/c1ccc2c(c1)OCO2	none
CC(C)OC(=O)N(C)c1ccc(C(O)(C(F)(F)F)C(F)(F)F)cc1	L929 necroptosis 77 | zVAD death conf inactive
CCN1CCN(Cc2ccc(NC(=O)c3ccc(C)c(NC(=O)c4nccnc4N)c3)cc2C(F)(F)F)CC1	L929 necroptosis 80 (no result: Autophagy mod) | zVAD death conf 79
Cc1ccc(NC(=O)CSc2nnnn2-c2ccc3c(c2)OCO3)cc1C	L929 necroptosis 79 | zVAD death conf 74
O=C(O)COc1ccc(F)cc1Br	none (no result: Autophagy mod)
CC1(C)Cc2ccccc2C(CSc2ccccc2C(=O)O)=N1	none
C(=N\Nc1ncnc2sc3c(c12)CCC3)/c1cccs1	L929 necroptosis 81 | zVAD death conf inactive
C(=N\Nc1ncnc2sc3c(c12)CCC3)/c1ccncc1	L929 necroptosis 79 | zVAD death conf inactive
O=[N+]([O-])c1cc(-c2nc3nc4ccccc4nc3n2CCc2ccccc2)cc([N+](=O)[O-])c1	none
Cc1cnc(NC(=O)Nc2ccc(Cl)cc2)s1	L929 necroptosis 78 | zVAD death conf inactive
Nc1c(C(=O)NC2CCCC2)sc2nc(-c3cccs3)ccc12	none
Cc1cc(C)nc(SCC(=O)c2c(N)n(C)c(=O)n(C)c2=O)n1	L929 necroptosis 76 (no result: HSV replic up) | zVAD death conf inactive
COc1ccc(N2CCN(C(=O)Cn3cnc4c(cnn4-c4ccccc4)c3=O)CC2)cc1	none
COc1ccc(Cn2c(N)c(C#N)c3nc4ccccc4nc32)cc1OC	none
COc1ccc(/C=C(\NC(=O)c2ccccc2)C(=O)NC2CCS(=O)(=O)C2)cc1 (stereo not given)	none (no result: Autophagy mod)
O=C(NCCCN1CCCCC1)c1ccc2c(=O)n(CCc3ccccc3)c(=O)[nH]c2c1	L929 necroptosis 80 (no result: HSV replic up) | zVAD death conf inactive
O=C(CSc1nnnn1-c1ccc(O)cc1)Nc1cccc(S(=O)(=O)N2CCCC2)c1	L929 necroptosis 88 | zVAD death conf 89
Cc1cc2ncn(/N=C/c3cccnc3)c2cc1C	L929 necroptosis 76 | zVAD death conf inactive
Cc1cccnc1NC(=O)Nc1ccc(F)cc1	L929 necroptosis 82 | zVAD death conf inactive
Cc1cc(N/N=C/c2ccccc2O)nc(-c2ccccc2O)n1	none
Oc1ccc(-c2[nH]ncc2-c2cnn(-c3ccccc3)c2)c(O)c1	L929 necroptosis 79 | zVAD death conf inactive
CN(C)/C=N/c1ncc(-c2ncc(C(F)(F)F)cc2Cl)cn1	none
